Experimental data from different studies.
Lines come from different studies, so protocols differ.
ALK L1196M: ALK tyrosine kinase receptor (ALK, Homo sapiens, UniProt Q9UM73, L1196M)
ALK: ALK tyrosine kinase receptor (ALK, Homo sapiens, UniProt Q9UM73)
ALK C1156Y: ALK tyrosine kinase receptor (ALK, Homo sapiens, UniProt Q9UM73, C1156Y)

O=C(Nc1c[nH]nc1C(=O)NC1CCNCC1)c1cc(F)cc(F)c1  remaining binding (ALK L1196M; binding, competition with immobilised ligand; 1 µM): 100%
Nc1c(C(=O)NCc2ccc(C(=O)NCCCC3CCCCC3)cc2)cnn1-c1ccccc1  remaining binding (ALK; cell-free assay, competition with immobilised ligand; 0.1 µM): 100%
O=C(NCC1CCOCC1)c1n[nH]cc1NC(=O)c1c(F)cccc1F  remaining binding (ALK; binding, competition with immobilised ligand; 1 µM): 93%
COc1cnc(Nc2cccc(S(N)(=O)=O)c2)nc1N1CCN(c2ccccc2)CC1  remaining binding (ALK; binding, competition with immobilised ligand; 1 µM): 78%
Cc1cnn2ncc(-c3ccnc(N(C)C)n3)c2c1  remaining binding (ALK L1196M; binding; 1 µM): 71%
CO[C@H]1CC[C@H](CNc2ccc(S(=O)(=O)NC(=O)c3ccc(N4CCN(CC5=C(c6ccc(Cl)cc6)CC(C)(C)CC5)CC4)cc3Oc3cnc4[nH]ccc4c3)cc2[N+](=O)[O-])CC1  remaining binding (ALK C1156Y; cell-free assay, competition with immobilised ligand; 1 µM): 100%
C=CC(=O)N1CCC(C(=O)NCC(=O)N2CCN(c3nc(-c4cnc(N)nc4C(F)F)nc(N4CCOCC4)n3)CC2)CC1  remaining binding (ALK; binding, competition with immobilised ligand; 1 µM): 71%
Cc1cnc(Nc2ccc(C(=O)N3CCC(N4CCCC4)CC3)cc2)nc1-c1cc2ccccc2s1  remaining binding (ALK; binding, competition with immobilised ligand; 1 µM): 42%
CN(C)c1ncc(F)c(-c2cnn3ncccc23)n1  remaining binding (ALK C1156Y; binding; 1 µM): 80%
N#Cc1ccccc1CSc1nnc2c(n1)[nH]c1ccccc12  remaining binding (ALK; binding, competition with immobilised ligand; 10 µM): 72%
COc1cnc(Nc2cccc(S(N)(=O)=O)c2)nc1N1CCN(c2ccccc2)C(=O)C1  remaining binding (ALK L1196M; binding, competition with immobilised ligand; 1 µM): 81%
COc1ccnn2ncc(-c3ccnc(N(C)C)n3)c12  remaining binding (ALK L1196M; binding; 1 µM): 91%
O=C(c1ccc(Nc2nccc(-c3cc4ccccc4s3)n2)cc1)N1CCC(N2CCCC2)CC1  remaining binding (ALK; binding, competition with immobilised ligand; 1 µM): 84%
CCCCN(CCCC)C(=O)CN1C[C@H](c2cc(OC)c3c(c2)OCO3)[C@@H](C(=O)O)[C@@H]1CC(C)(C)CCC  remaining binding (ALK C1156Y; cell-free assay, competition with immobilised ligand; 1 µM): 100%
O=C(NCCCN1CCOCC1)c1ccc(Nc2nccc(-c3cc4ccccc4s3)n2)cc1  remaining binding (ALK; binding, competition with immobilised ligand; 1 µM): 100%
C[C@@H]1CN(c2cc(-c3nn(C)c4ccc(OC5(C)CC5)cc34)ncn2)C[C@H](C)O1  remaining binding (ALK C1156Y; cell-free assay, competition with immobilised ligand; 1 µM): 82%
COc1ncc2cc3ccccc3nc2c1C#N  remaining binding (ALK C1156Y; cell-free assay, competition with immobilised ligand; 5 µM): 96%
CC1CCCN1c1nccc(-c2cnn3ncccc23)n1 (centres unmarked)  remaining binding (ALK L1196M; binding; 1 µM): 85%
O=C(NCCCN1CCOCC1)c1ccc(Nc2ncc(Cl)c(-c3ccc(Cl)s3)n2)cc1  remaining binding (ALK; binding, competition with immobilised ligand; 1 µM): 67%
Nc1ncc2c(n1)-c1c([nH]c3ccc(C#CC4CC4)cc13)CCCC2  remaining binding (ALK C1156Y; binding, competition with immobilised ligand; 1 µM): 84%
C[C@@H]1CCN(c2nccc(-c3cnn4ncccc34)n2)C1  remaining binding (ALK L1196M; binding; 1 µM): 100%
O=C(c1ccc(Nc2ncc(Cl)c(-c3ccc(Cl)s3)n2)cc1)N1CCC(N2CCCC2)CC1  remaining binding (ALK L1196M; binding, competition with immobilised ligand; 1 µM): 67%
CN1CCN(c2ccc(Nc3nccc(-c4cccc([N+](=O)[O-])c4)n3)cc2C(F)(F)F)CC1  remaining binding (ALK C1156Y; binding; 10 µM): 42%
N[C@@H]1CCN(c2nccc(-c3cnn4ncccc34)n2)C1  remaining binding (ALK; binding; 1 µM): 97%
c1cncc(-c2cccc(Nc3nccc(NC4CCCCC4)n3)c2)c1  remaining binding (ALK C1156Y; binding, competition with immobilised ligand; 10 µM): 37%
C[C@@H](c1ccc(-n2cnc3c(N)ncnc32)cc1)N1CCc2nn(C)c(Cc3ccccc3)c2C1=O  remaining binding (ALK L1196M; binding, competition with immobilised ligand; 0.1 µM): 60%
CNC(=O)[C@@H]1CC[C@@H](n2c(-c3ccc4cnccc4c3)nc3ccc(C(=O)NCc4cccc(C(N)=O)c4)cc32)C1  remaining binding (ALK; binding, competition with immobilised ligand; 1 µM): 100%
Cc1c(NC(=O)c2cc(C(N)=O)nc3cc(F)ccc23)c(C(F)(F)F)nn1Cc1ccc(C(C)(C)C)cc1  remaining binding (ALK; cell-free assay, competition with immobilised ligand; 1 µM): 96%
O=C(c1ccc(Nc2ncc(Cl)c(-c3cc4ccccc4s3)n2)cc1)N1CCC(N2CCCC2)CC1  remaining binding (ALK L1196M; binding, competition with immobilised ligand; 1 µM): 100%
COCCOc1nc(-c2ccc(Cl)nc2)nc2c1CN(C(=O)c1ncn3ccccc13)CC2  remaining binding (ALK L1196M; cell-free assay, competition with immobilised ligand; 0.1 µM): 100%
CN(C)c1nccc(-c2cnn3ncccc23)n1  remaining binding (ALK; binding; 1 µM): 100%
CO[C@@H](C)c1c(Nc2ccc([C@H](N(C)C(=O)C3CCS(=O)(=O)CC3)C(F)(F)F)cc2)cnc2cc(Cl)nn12  remaining binding (ALK C1156Y; cell-free assay, competition with immobilised ligand; 1 µM): 89%
CN1CCN(c2ccc(Nc3nccc(-c4ccccc4)n3)cc2C(F)(F)F)CC1  remaining binding (ALK C1156Y; binding; 10 µM): 60%
F[C@@H]1CCN(c2nccc(-c3cnn4ncccc34)n2)C1  remaining binding (ALK C1156Y; binding; 1 µM): 100%
C[C@@H]1CN(c2cc(-c3n[nH]c4ccc(OC5(C)CC5)cc34)ncn2)C[C@H](C)O1  remaining binding (ALK; cell-free assay, competition with immobilised ligand; 0.1 µM): 65%
